In ChEMBL document CHEMBL1126811, “Fluorinated and iodinated dopamine agents: D2 imaging agents for PET and SPECT” (J Med Chem, 1993):

How the values were obtained:
D(2) dopamine receptor = D(2) dopamine receptor (Rattus norvegicus, UniProt P61169); experiment: Inhibition constant against dopamine receptor D2 in rat
How it was run: (§1)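 Filtered on protamine-pretreated (0.2%) GF/B filters, washed with cold 50 mM Tris-HCl pH 7.4, gamma-counted. Nonspecific binding defined with 10 μM (+)-butaclamol. Scatchard and competition data fitted by iterative nonlinear least squares.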

Rattus norvegicus [1] = species: Rattus norvegicus; assay type: functional, Striatum, Membrane
Rattus norvegicus [2] = species: Rattus norvegicus; assay type: functional, Striatum, Membrane; remark: listed apart in the source
Rattus norvegicus [3] = species: Rattus norvegicus; experiment: Inhibition constant on radiolabeled [125I]FIDA1 binding to rat striatal membranes; design: species or system Striatum, Membrane; how it was run: as §1
Rattus norvegicus [4] = species: Rattus norvegicus; experiment: Inhibition constant on radiolabeled [125I]FIDA2 binding to rat striatal membranes; design: species or system Striatum, Membrane
How it was run: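 Rat striatal membrane homogenate (40–60 μg protein) incubated with 125I-labeled ligand ± competitors in 0.2 mL assay buffer, 15 min at 37 °C with stirring. Filtered on protamine-pretreated (0.2%) GF/B filters, washed with cold 50 mM Tris-HCl pH 7.4, gamma-counted. Nonspecific binding defined with 10 μM (+)-butaclamol. Scatchard and competition data fitted by iterative nonlinear least squares.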

Sequence of D(2) dopamine receptor (P61169 whole entry): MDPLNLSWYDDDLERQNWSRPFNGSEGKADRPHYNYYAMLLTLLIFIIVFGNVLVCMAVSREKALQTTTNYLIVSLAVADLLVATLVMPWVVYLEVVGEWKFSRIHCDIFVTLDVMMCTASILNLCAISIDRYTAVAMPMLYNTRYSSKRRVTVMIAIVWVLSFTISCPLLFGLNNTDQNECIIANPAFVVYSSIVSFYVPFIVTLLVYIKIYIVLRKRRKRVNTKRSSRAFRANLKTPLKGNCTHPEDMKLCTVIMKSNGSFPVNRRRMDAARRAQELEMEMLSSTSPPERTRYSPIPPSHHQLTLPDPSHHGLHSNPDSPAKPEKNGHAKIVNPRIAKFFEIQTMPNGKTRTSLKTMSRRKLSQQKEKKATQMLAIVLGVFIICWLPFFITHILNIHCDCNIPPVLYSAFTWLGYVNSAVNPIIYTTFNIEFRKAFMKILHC

Question: Which Ki (D(2) dopamine receptor) does the source give for `CCN1CCC[C@H]1CNC(=O)c1cc(I)cc(OC)c1OC` [EPIDEPRIDE] here?
Answer: Its Ki is 0.025 nM.

Question: How did the Ki (D(2) dopamine receptor) turn out when `CCN1CCC[C@@H]1CNC(=O)c1cccc(OC)c1OCCF` was run?
Answer: The Ki was 13 nM.

Question: Which Ki (Rattus norvegicus [1]) does the source give for `COC(=O)[C@@H]1[C@H]2C[C@H]3c4[nH]c5ccccc5c4CCN3C[C@@H]2CC[C@@H]1O` [YOHIMBINE] here?
Answer: The Ki was 505 nM.

Question: How did the Ki (D(2) dopamine receptor) turn out when `CCN1CCC[C@H]1CNC(=O)c1cc(I)cc2c1OCC2` was run?
Answer: The Ki was 0.106 nM.

Question: For `CCN1CCC[C@H]1CNC(=O)c1c(OC)ccc(I)c1O` [IOLOPRIDE], which Ki (D(2) dopamine receptor) is on record?
Answer: Its Ki is 0.43 nM.

Question: Which Ki (Rattus norvegicus [2]) does the source give for `C=CCN1CC[C@]23c4c5ccc(O)c4O[C@H]2C(=O)CC[C@@]3(O)[C@H]1C5` [NALOXONE] here?
Answer: Its Ki is over 10000 nM.

Question: And the Ki (Rattus norvegicus [1])?
Answer: Its Ki is over 10000 nM.

Question: How did the Ki (D(2) dopamine receptor) turn out when `COc1cc(Br)cc(C(=O)NC[C@@H]2CCCN2Cc2ccc(F)cc2)c1OC` was run?
Answer: The Ki was 0.147 nM.

Question: How did the Ki (D(2) dopamine receptor) turn out when `CCN1CCC[C@H]1CNC(=O)c1c(O)c(I)cc(OC)c1OC` [IOXIPRIDE] was run?
Answer: The Ki was 0.019 nM.

Question: `CCN1CCC[C@H]1CNC(=O)c1c(OC)ccc(S(N)(=O)=O)c1I` [IODOSULPIRIDE] was tested. Which Ki (D(2) dopamine receptor) did it give?
Answer: The Ki was 1.5 nM.

Question: For `NCCc1c[nH]c2ccc(O)cc12` [SEROTONIN], which Ki (Rattus norvegicus [2]) is on record?
Answer: Its Ki is over 5000 nM.

Question: With `CCN1CCC[C@H]1CNC(=O)c1cc(CCCF)cc(OC)c1OC` as the molecule, how does the Ki (D(2) dopamine receptor) read?
Answer: The Ki was 0.02 nM.

Question: For `CCCN1CCC[C@@H]2Cc3n[nH]cc3C[C@H]21` [QUINPIROLE], which Ki (Rattus norvegicus [1]) is on record?
Answer: Its Ki is 8000 nM.

Question: With `CCN1CCC[C@H]1CNC(=O)c1c(O)c(Cl)cc(Cl)c1OC` [RACLOPRIDE] as the molecule, how does the Ki (Rattus norvegicus [3]) read?
Answer: Its Ki is 2.31 nM.

Question: What about the Ki (Rattus norvegicus [4]) of the same molecule?
Answer: Its Ki is 5 nM.

Question: For `CC(C)(C)[C@@]1(O)CCN2C[C@@H]3c4ccccc4CCc4cccc(c43)[C@H]2C1`, which Ki (Rattus norvegicus [2]) is on record?
Answer: The Ki was 1.05 nM.

Question: What about the Ki (Rattus norvegicus [1]) of the same molecule?
Answer: The Ki was 0.4 nM.

Question: `CCc1cc(Cl)c(OC)c(C(=O)NC[C@@H]2CCCN2CC)c1O` [ETICLOPRIDE] was tested. Which Ki (Rattus norvegicus [3]) did it give?
Answer: Its Ki is 0.014 nM.

Question: And the Ki (Rattus norvegicus [4])?
Answer: The Ki was 0.06 nM.

Question: For `CCN1CCC[C@H]1CNC(=O)c1cc(I)ccc1OC` [IODOPRIDE], which Ki (D(2) dopamine receptor) is on record?
Answer: The Ki was 3 nM.

Question: `CN1[C@@H]2CC[C@H]1C[C@@H](OC(=O)C(CO)c1ccccc1)C2` (some centres not stated) [ATROPINE] was tested. Which Ki (Rattus norvegicus [2]) did it give?
Answer: The Ki was over 10000 nM.

Question: And the Ki (Rattus norvegicus [1])?
Answer: The Ki was over 10000 nM.
